# Calls of active or inactive are those of the source. The rule behind the calls is not given here.
# Legend:
# [1] = Binding affinity to the thyroid hormone receptor was determined in vitro in isolated nuclei of rat liver relative to 3,5,3' triiodothyronine; type: tissue-based
# Rattus norvegicus [2] = assay: Percent increase in oxygen consumption after seven daily doses of test compound given perorally, with concentration of compound at 0.1 mg/kg; type: functional; settings: route oral
# Summary of the method: (§1)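 Euthyroid rats given seven daily doses, intramuscular or oral, by line; whole-body oxygen consumption measured as percent increase in metabolic rate.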
# Rattus norvegicus [3] = assay: Percent increase in oxygen consumption after seven daily doses of test compound given intramuscularly, with the concentration of compound at 0.1 mg/kg; type: functional; settings: route intramuscular; summary of the method: as §1
# Rattus norvegicus [4] = assay: Potency for induction of GPDH (mitochondrial cytochrome C3-phosphoglycerate oxidoreductase) was measured 48 hours after single intramuscular injection relative to T3 in heart; type: functional
# Rattus norvegicus [5] = assay: Potency for induction of GPDH (mitochondrial cytochrome C3-phosphoglycerate oxidoreductase) was measured 48 hours after single intramuscular injection relative to T3 in liver; type: functional
# [6] = biological target: T1, Thyroid hormone receptor beta (Rattus norvegicus) (UniProt P18113); assay: Binding affinity to the receptor was determined in vitro in isolated nuclei of rat liver relative to T3; type: tissue-based
# T1 sequence (whole entry): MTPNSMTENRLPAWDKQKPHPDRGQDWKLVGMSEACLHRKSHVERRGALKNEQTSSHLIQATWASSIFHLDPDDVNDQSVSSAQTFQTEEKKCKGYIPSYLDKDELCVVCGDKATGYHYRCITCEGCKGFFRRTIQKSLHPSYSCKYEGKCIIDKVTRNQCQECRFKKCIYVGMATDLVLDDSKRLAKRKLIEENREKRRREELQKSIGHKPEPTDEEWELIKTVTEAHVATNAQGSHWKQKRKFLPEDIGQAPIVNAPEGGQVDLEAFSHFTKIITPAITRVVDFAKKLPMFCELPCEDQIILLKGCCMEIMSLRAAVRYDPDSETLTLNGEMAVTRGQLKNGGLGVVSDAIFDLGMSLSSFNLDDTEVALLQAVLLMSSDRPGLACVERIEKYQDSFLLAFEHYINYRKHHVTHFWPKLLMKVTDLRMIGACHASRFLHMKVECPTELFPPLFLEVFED
# [7] = biological target: T1, Thyroid hormone receptor beta (Rattus norvegicus); assay: (§2) In vitro binding affinity to the receptor was determined in isolated nuclei of heart relative to T3; type: functional
# Rattus norvegicus [8] = assay: Percent increase in oxygen consumption after seven daily doses of test compound given perorally, with value in braces indicating the concentration of compound at 5 mg/kg; type: functional; settings: route oral; summary of the method: as §1
# Rattus norvegicus [9] = assay: Percent increase in oxygen consumption after seven daily doses of test compound given intramuscularly, with the concentration of compound at 10 mg/kg; type: functional; settings: route intramuscular; summary of the method: as §1
# Rattus norvegicus [10] = assay: Potency for induction of GPDH (mitochondrial cytochrome C3-phosphoglycerate oxidoreductase) was measured 48 hr after single im injection relative to T3 in heart; I=inactive after 2 daily doses of 50 mg/kg; type: functional, organism-based; set-up: dose 50 mg/kg
# Rattus norvegicus [11] = assay: Percent increase in oxygen consumption after seven daily doses of test compound given perorally, with concentration of compound at 0.04 mg/kg; type: functional; settings: route oral; summary of the method: as §1
# Rattus norvegicus [12] = assay: Potency for induction of GPDH (mitochondrial cytochrome C3-phosphoglycerate oxidoreductase) was measured 48 hours after single intramuscular injection relative to […] in liver; type: functional
# Rattus norvegicus [13] = assay: Potency for induction of GPDH (mitochondrial cytochrome C 3-phosphoglycerate oxidoreductase) was measured 48 hr after single im injection relative to T3 in heart; LM=low maximal response after 2 daily doses of 50 mg/kg; type: functional, organism-based; set-up: dose 50 mg/kg; settings: filed as partial agonist
# [14] = test system: Thyroid hormone receptor (Rattus norvegicus); assay: Binding affinity to thyroid hormone receptor, relative to 3,5,3' triiodothyronine receptor, in isolated nuclei of heart
# Rattus norvegicus [15] = assay: In vivo binding affinity for 3,5,3'' triiodothyronine receptor of heart nuclei 1 hr after intravenous administration; type: organism-based
# Rattus norvegicus [16] = assay: In vivo binding affinity for 3,5,3' triiodothyronine receptor of liver nuclei 1 hour after intravenous administration; type: organism-based
# [17] = Aqueous solubility at 37 degree Celsius at pH 7.38; type: physicochemical
# Summary of the method: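 Solubility in aqueous medium at 37 °C, pH 7.38; given in units of ×10^5 mol/L.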
# [18] = partition coefficient at 25 degree Celsius in octanol/aqueous buffer at pH 6.02; type: physicochemical
# Rattus norvegicus [19] = assay: Percent increase in oxygen consumption after seven daily doses of test compound given perorally, with concentration of compound at 5 mg/kg; type: functional; settings: route oral; summary of the method: as §1
# Rattus norvegicus [20] = assay: Percent increase in oxygen consumption after seven daily doses of test compound given intramuscularly, ata conc of 3.3 mg/kg; type: functional; settings: route intramuscular; summary of the method: as §1
# Rattus norvegicus [21] = assay: Percent increase in oxygen consumption after seven daily doses of test compound given intramuscularly, at a conc of 3.3 mg/kg; type: functional; settings: route intramuscular; summary of the method: as §1
# Rattus norvegicus [22] = assay: Percent increase in oxygen consumption after seven daily doses of test compound given perorally; I=inactive after 2 daily doses of 50 mg/kg; type: functional, organism-based; set-up: dose 50 mg/kg; summary of the method: as §1
# [23] = biological target: T1, Thyroid hormone receptor beta (Rattus norvegicus); assay: as §2
# [24] = biological target: T1, Thyroid hormone receptor beta (Rattus norvegicus); assay: Binding affinity to the receptor was determined in nuclei of heart in vivo 1 hour after intravenous administration relative to T3; type: organism-based
# [25] = biological target: T1, Thyroid hormone receptor beta (Rattus norvegicus); assay: Selectivity, ratio of relative ID50 in liver and heart
# Summary of the method: (§3)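 Liver/heart selectivity in rats, calculated as (relative ID50)liver divided by (relative ID50)heart, from in vivo nuclear binding 1 h after intravenous dosing.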
# [26] = biological target: T1, Thyroid hormone receptor beta (Rattus norvegicus); assay: Binding affinity to the receptor was determined in nuclei of liver In vivo 1 hour after intravenous administration relative to 3,5,3' triiodothyronine receptor; type: organism-based
# Rattus norvegicus [27] = assay: Potency for induction of GPDH (mitochondrial cytochrome C3-phosphoglycerate oxidoreductase) was measured 48 hours after single intramuscular injection relative to T3 in liver; LM is low maximal response after 2 daily doses of 50 mg/kg; type: functional
# [28] = biological target: T1, Thyroid hormone receptor beta (Rattus norvegicus); assay: Binding affinity to the receptor was determined in isolated nuclei of heart in vitro relative to 3,5,3' triiodothyronine receptor
# [29] = biological target: T1, Thyroid hormone receptor beta (Rattus norvegicus); assay: Binding affinity to the receptor was determined in nuclei of heart in vivo 1 hour after intravenous administration relative to 3,5,3' triiodothyronine receptor
# [30] = biological target: T1, Thyroid hormone receptor beta (Rattus norvegicus); assay: Binding affinity to the receptor was determined in isolated nuclei of heart(In vitro) relative to T3
# [31] = Partition coefficient at 25 degree Celsius in octanol/aqueous buffer at pH 6.02; type: physicochemical
# Rattus norvegicus [32] = assay: Percent increase in oxygen consumption after seven daily doses in mg/kg increase of test compound given perorally; I=inactive after 2 daily doses of 50 mg/kg; type: functional, organism-based; set-up: dose 50 mg/kg; summary of the method: as §1
# [33] = biological target: T1, Thyroid hormone receptor beta (Rattus norvegicus); assay: Binding affinity to the receptor was determined in nuclei of liver In vivo 1 hour after intravenous administration relative to T3; type: organism-based
# [34] = Selectivity, ratio between relative ID50 in liver and heart; summary of the method: as §3
# Rattus norvegicus [35] = assay: Percent increase in oxygen consumption in dose-mg/Kgfter seven daily doses of test compound given intramuscularly, at a conc of 3.3 mg/kg; type: functional; settings: route intramuscular; summary of the method: as §1
# Rattus norvegicus [36] = assay: Percent increase in oxygen consumption after seven daily doses of test compound given intramuscularly, with concentration of compound at 20 mg/kg; type: functional; settings: route intramuscular; summary of the method: as §1
# Rattus norvegicus [37] = assay: Percent increase in oxygen consumption after seven daily doses of test compound given perorally, with concentration of compound; I=inactive after 2 daily doses of 5o mg/kg; type: functional, organism-based; summary of the method: as §1
# Rattus norvegicus [38] = assay: Potency for induction of GPDH (mitochondrial cytochrome C3-phosphoglycerate oxidoreductase) was measured relative to T3 in heart; I=inactive after 2 daily doses of 50 mg/kg; type: functional, organism-based; set-up: dose 50 mg/kg
# Rattus norvegicus [39] = assay: Percent increase in oxygen consumption after seven daily oral doses of 5 mg/kg in euthyroid rats
# [40] = biological target: T1, Thyroid hormone receptor beta (Rattus norvegicus); assay: Binding affinity to the receptor was determined in isolated nuclei of liver in vitro relative to 3,5,3' triiodothyronine receptor
# [41] = biological target: T1, Thyroid hormone receptor beta (Rattus norvegicus); assay: In vivo binding affinity to the receptor was determined in nuclei of heart 1 h after intravenous administration relative to 3,5,3' triiodothyronine receptor
# Rattus norvegicus [42] = assay: Percent increase in oxygen consumption after seven daily doses of test compound given perorally, with concentration of compound at 5.3 mg/kg; type: functional; settings: route oral; summary of the method: as §1
# Rattus norvegicus [43] = assay: Percent increase in oxygen consumption after seven daily doses of test compound given perorally; I is inactive after 2 daily doses of 50 mg/kg; type: functional, organism-based; set-up: dose 50 mg/kg; summary of the method: as §1
# Rattus norvegicus [44] = assay: Potency for induction of GPDH was measured 48 hr after single intramuscular injection relative to T3 in lheart; LM=low maximal response after 2 daily doses of 50 mg/kg; type: functional, organism-based; set-up: dose 50 mg/kg; settings: filed as partial agonist
# Rattus norvegicus [45] = assay: Potency for induction of GPDH (mitochondrial cytochrome C 3-phosphoglycerate oxidoreductase) was measured 48 hr after single im injection relative to T3 in liver; LM=low maximal response after 2 daily doses of 50 mg/kg; type: functional, organism-based; set-up: dose 50 mg/kg; settings: filed as partial agonist
structure (smiles),measurement,setting,value
N[C@@H](Cc1cc(Br)c(Oc2ccc(O)c(Cc3ccc(O)nn3)c2)c(Br)c1)C(=O)O,Relative IC50,[1],0.9
same,Increase,Rattus norvegicus [2],20%
same,Increase,Rattus norvegicus [3],20%
same,Relative ED50,Rattus norvegicus [4],<0.1
same,Relative ED50,Rattus norvegicus [5],18
Cc1cc(CC(N)C(=O)O)cc(C)c1Oc1ccc(O)c(Cc2ccc(O)nc2)c1 (configuration not stated),Relative IC50,[6],0.083
same,Relative IC50,[7],0.14
same,Increase,Rattus norvegicus [8],18%
same,Increase,Rattus norvegicus [9],28%
same,Relative ED50,Rattus norvegicus [5],1.1
same,Relative ED50,Rattus norvegicus [10],inactive
N[C@@H](Cc1cc(Cl)c(Oc2ccc(O)c(Cc3ccc(O)nn3)c2)c(Cl)c1)C(=O)O,Relative IC50,[1],0.48
same,Increase,Rattus norvegicus [11],15%
same,Relative ED50,Rattus norvegicus [12],25
same,Relative ED50,Rattus norvegicus [13],Partial agonist
same,Relative IC50,[14],0.8
N[C@@H](Cc1cc(Br)c(Oc2ccc(O)c(Cc3ccc(O)nc3)c2)c(Br)c1)C(=O)O,Relative IC50,[1],2
same,Relative ID50,Rattus norvegicus [15],0.3
same,Relative ID50,Rattus norvegicus [16],23
same,solubility,[17],33 µM
same,logD,[18],0.7
same,Increase,Rattus norvegicus [19],31%
same,Relative ED50,Rattus norvegicus [5],6.9
same,Relative ED50,Rattus norvegicus [10],inactive
same,Increase,Rattus norvegicus [20],32%
same,Relative IC50,[14],1.8
N[C@@H](Cc1cc(I)c(Sc2ccc(O)c(Cc3ccc(O)nc3)c2)c(I)c1)C(=O)O,Relative IC50,[1],14.8
same,Increase,Rattus norvegicus [21],26%
same,% increase O2 consumption,Rattus norvegicus [22],inactive
same,Relative ED50,Rattus norvegicus [5],16.6
same,Relative ED50,Rattus norvegicus [10],inactive
same,Relative IC50,[14],19.4
O=C(O)CCc1cc(Br)c(Oc2ccc(O)c(Cc3ccc(O)nc3)c2)c(Br)c1,Relative IC50,[6],31.6
same,Relative IC50,[23],33.2
same,Relative ID50,[24],4.2
same,Relative ED50,Rattus norvegicus [4],0.04
same,Relative ED50,Rattus norvegicus [5],2
N[C@@H](Cc1cc(I)c(Oc2ccc(O)c(Cc3ccc(F)cc3)c2)c(I)c1)C(=O)O,Ratio,[25],11.4
same,Relative IC50,[1],60
same,Relative ID50,[26],98
same,Relative ED50,Rattus norvegicus [4],3.7
same,Relative ED50,Rattus norvegicus [27],5.7
same,Relative IC50,[28],43
same,Relative ID50,[29],8.6
N[C@@H](Cc1cc(I)c(Oc2ccc(O)c(Cc3ccc(O)nc3)c2)c(I)c1)C(=O)O,Relative IC50,[30],2.7
same,Relative IC50,[1],2.3
same,solubility,[17],10 µM
same,logD,[31],1.01
same,Increase,Rattus norvegicus [32],inactive
same,Relative ED50,Rattus norvegicus [5],1.7
same,Relative ED50,Rattus norvegicus [10],inactive
same,Relative ID50,[33],10
same,Ratio,[34],50
same,Increase,Rattus norvegicus [35],19%
same,Relative ID50,[29],0.2
O=C(O)Cc1cc(Br)c(Oc2ccc(O)c(Cc3ccc(O)nc3)c2)c(Br)c1,Relative IC50,[1],3
same,Increase,Rattus norvegicus [36],21%
same,Relative ED50,Rattus norvegicus [5],2
same,% increase O2 consumption,Rattus norvegicus [37],inactive
same,Relative ED50,Rattus norvegicus [10],inactive
O=C(O)CCCc1cc(Br)c(Oc2ccc(O)c(Cc3ccc(O)nc3)c2)c(Br)c1,Relative IC50,[1],21.7
same,Relative ED50,Rattus norvegicus [5],0.69
same,Relative ED50,Rattus norvegicus [38],inactive
same,Increase,Rattus norvegicus [39],19%
same,Relative IC50,[40],21.7
same,Relative ID50,[41],0.26
N[C@@H](Cc1cc(Br)c(Sc2ccc(O)c(Cc3ccc(O)nc3)c2)c(Br)c1)C(=O)O,Relative IC50,[1],9.8
same,Increase,Rattus norvegicus [42],16%
same,Relative ED50,Rattus norvegicus [12],14.5
same,Relative ED50,Rattus norvegicus [13],Partial agonist
same,Relative IC50,[14],10.2
N[C@H](Cc1cc(I)c(Oc2ccc(O)c(Cc3ccc(O)nc3)c2)c(I)c1)C(=O)O,Relative IC50,[1],1.1
same,Relative ED50,Rattus norvegicus [5],1
same,% increase O2 consumption,Rattus norvegicus [43],inactive
same,Relative ED50,Rattus norvegicus [10],inactive
same,Relative IC50,[14],1.9
N[C@@H](Cc1cc(I)c(Oc2ccc(O)c(Cc3ccccc3O)c2)c(I)c1)C(=O)O,Relative IC50,[1],0.81
same,Relative ED50,Rattus norvegicus [44],Partial agonist
same,Relative ED50,Rattus norvegicus [45],Partial agonist
same,Relative ID50,[33],0.024
same,Ratio,[34],1
same,Relative ID50,[29],0.024
